# What was measured:
# Liver microsome [1] = test: Drug metabolism in pooled human liver microsomes assessed as mono-oxygenated metabolite formation at 10 uM incubated for 60 mins in presence of NADPH by uHPLC-MS/MS method; format: ADME; conditions: 1 h
# How it was run: (§1)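 Metabolite identification in human liver microsome incubations with 10 μM substrate. Products were assigned by m/z (monooxygenated, dihydroxylated, N-dealkylated), uHPLC retention time and MS/MS fragment ions. Parallel incubations in isotopic water located the inserted oxygen from +2 shifts in fragment masses.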
# Liver microsome [2] = test: Drug metabolism in pooled human liver microsomes assessed as compound formation at 10 uM incubated for 60 mins in presence of NADPH by uHPLC-MS/MS method; format: ADME; conditions: 1 h; how it was run: as §1
# [3] = Retention time of the compound by uHPLC-MS/MS method; format: physicochemical; how it was run: as §1
# Cytochrome P450 1A2 [4] = target: T1, Cytochrome P450 1A2 (Homo sapiens, UniProt P05177); test: Drug metabolism assessed as CYP1A2 (unknown origin)-mediated compound formation at 10 uM incubated for 60 mins in presence of NADPH by uHPLC-MS/MS method; format: ADME; conditions: 1 h
# T1 sequence (P05177 whole entry): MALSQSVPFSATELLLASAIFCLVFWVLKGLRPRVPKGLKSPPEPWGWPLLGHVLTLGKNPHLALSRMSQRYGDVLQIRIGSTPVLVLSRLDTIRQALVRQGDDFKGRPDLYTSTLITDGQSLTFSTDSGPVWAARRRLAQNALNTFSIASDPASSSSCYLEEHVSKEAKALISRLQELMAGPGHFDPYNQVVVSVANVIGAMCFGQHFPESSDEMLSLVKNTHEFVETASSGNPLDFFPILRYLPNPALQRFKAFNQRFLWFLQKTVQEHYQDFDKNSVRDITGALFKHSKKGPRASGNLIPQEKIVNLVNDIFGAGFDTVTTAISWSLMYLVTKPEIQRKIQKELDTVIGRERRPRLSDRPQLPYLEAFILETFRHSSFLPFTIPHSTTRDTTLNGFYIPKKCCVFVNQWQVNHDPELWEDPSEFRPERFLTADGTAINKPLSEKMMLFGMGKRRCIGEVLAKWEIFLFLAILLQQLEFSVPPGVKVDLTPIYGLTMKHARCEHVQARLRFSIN
# How it was run: (§2)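 Individual cDNA-expressed human P450s (CYP2B6 in insect microsomes) were incubated separately with each analogue at 10 μM. The enzyme panel covers the major drug-metabolizing P450s. Products were monitored as the metabolites first found in human liver microsome incubations, identified by m/z and retention time.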
# Cytochrome P450 2C19 [5] = target: T2, Cytochrome P450 2C19 (Homo sapiens, UniProt P33261); test: Drug metabolism assessed as CYP2C19 (unknown origin)-mediated compound formation at 10 uM incubated for 60 mins in presence of NADPH by uHPLC-MS/MS method; format: ADME; conditions: 1 h; how it was run: as §2
# T2 sequence (P33261 whole entry): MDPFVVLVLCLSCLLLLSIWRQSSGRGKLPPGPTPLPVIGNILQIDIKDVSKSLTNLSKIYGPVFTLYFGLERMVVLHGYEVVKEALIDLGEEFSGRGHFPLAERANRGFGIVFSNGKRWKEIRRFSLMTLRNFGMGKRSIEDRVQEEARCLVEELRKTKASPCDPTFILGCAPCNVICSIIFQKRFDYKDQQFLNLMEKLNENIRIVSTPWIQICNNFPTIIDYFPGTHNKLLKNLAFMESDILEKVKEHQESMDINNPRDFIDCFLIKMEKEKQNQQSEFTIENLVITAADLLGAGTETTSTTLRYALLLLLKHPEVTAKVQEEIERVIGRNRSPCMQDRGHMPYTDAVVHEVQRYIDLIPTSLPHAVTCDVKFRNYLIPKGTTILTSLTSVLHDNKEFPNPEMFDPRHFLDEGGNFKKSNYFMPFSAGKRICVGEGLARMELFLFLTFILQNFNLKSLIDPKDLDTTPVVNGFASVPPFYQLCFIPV
# Cytochrome P450 2D6 [6] = target: T3, Cytochrome P450 2D6 (Homo sapiens, UniProt P10635); test: Drug metabolism assessed as CYP2D6 (unknown origin)-mediated compound formation at 10 uM incubated for 60 mins in presence of NADPH by uHPLC-MS/MS method; format: ADME; conditions: 1 h; how it was run: as §2
# T3 sequence (P10635 whole entry): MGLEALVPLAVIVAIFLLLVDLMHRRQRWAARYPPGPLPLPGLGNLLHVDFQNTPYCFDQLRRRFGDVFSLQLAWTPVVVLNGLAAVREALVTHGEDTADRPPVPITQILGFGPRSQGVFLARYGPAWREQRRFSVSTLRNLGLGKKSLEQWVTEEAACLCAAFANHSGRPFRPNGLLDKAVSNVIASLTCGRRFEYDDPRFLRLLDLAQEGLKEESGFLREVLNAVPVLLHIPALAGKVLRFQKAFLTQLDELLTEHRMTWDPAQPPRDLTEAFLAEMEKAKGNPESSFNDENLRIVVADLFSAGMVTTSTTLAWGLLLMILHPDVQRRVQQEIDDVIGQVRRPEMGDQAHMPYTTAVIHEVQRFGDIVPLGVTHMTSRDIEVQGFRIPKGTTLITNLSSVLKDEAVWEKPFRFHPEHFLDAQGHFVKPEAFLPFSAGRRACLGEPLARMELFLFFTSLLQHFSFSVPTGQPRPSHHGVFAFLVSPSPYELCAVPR
# Cytochrome P450 1A2 [7] = target: T1, Cytochrome P450 1A2; test: Drug metabolism assessed as CYP1A2 (unknown origin)-mediated metabolite formation at 10 uM incubated for 60 mins in presence of NADPH by uHPLC-MS/MS method; format: ADME; conditions: 1 h; how it was run: as §2
# Cytochrome P450 2C19 [8] = target: T2, Cytochrome P450 2C19; test: Drug metabolism assessed as CYP2C19 (unknown origin)-mediated metabolite formation at 10 uM incubated for 60 mins in presence of NADPH by uHPLC-MS/MS method; format: ADME; conditions: 1 h; how it was run: as §2
# Cytochrome P450 2B6 [9] = target: T4, Cytochrome P450 2B6 (Homo sapiens, UniProt P20813); test: Inhibition of CYP2B6 (unknown origin) assessed as reduction in hydroxybupropion formation at 10 uM incubated for 10 mins by uHPLC-MS/MS method; format: ADME; conditions: 10 min, 10 µM
# T4 sequence (P20813 whole entry): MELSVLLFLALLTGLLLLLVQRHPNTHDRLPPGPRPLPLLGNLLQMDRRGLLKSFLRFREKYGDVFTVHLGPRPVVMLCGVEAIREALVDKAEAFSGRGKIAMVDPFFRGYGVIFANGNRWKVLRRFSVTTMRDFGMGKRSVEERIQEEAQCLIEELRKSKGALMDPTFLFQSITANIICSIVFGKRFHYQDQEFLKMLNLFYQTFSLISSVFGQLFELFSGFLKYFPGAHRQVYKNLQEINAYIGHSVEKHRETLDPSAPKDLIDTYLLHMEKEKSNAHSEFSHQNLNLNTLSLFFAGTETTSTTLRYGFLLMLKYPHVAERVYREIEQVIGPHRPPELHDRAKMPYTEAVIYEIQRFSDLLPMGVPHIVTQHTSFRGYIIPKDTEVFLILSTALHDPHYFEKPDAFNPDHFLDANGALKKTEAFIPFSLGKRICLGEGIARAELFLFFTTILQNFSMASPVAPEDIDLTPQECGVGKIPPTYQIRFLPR
# How it was run: (§3)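 CYP2B6 insect microsomes were coincubated with the probe substrate bupropion plus test compound at 10 μM. Hydroxybupropion formation was measured and compared with a vehicle control.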
# Cytochrome P450 2B6 [10] = target: T4, Cytochrome P450 2B6; test: Drug metabolism assessed as CYP2B6 (unknown origin)-mediated metabolite formation at 10 uM incubated for 60 mins in presence of NADPH by uHPLC-MS/MS method; format: ADME; conditions: 1 h; how it was run: as §2
# CYP2B6 [11] = target: T5, CYP2B6 (Homo sapiens, UniProt P20813); test: Activity of CYP2B6 (unknown origin) pre-incubated for 5 mins in presence of NADPH by uHPLC-MS/MS based substrate depletion kinetics assay; format: ADME; conditions: CYP2B6 enzyme (unknown origin)
# T5 sequence (P20813 whole entry): T4 sequence (P20813 whole entry)
# How it was run: (§4)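 cDNA-expressed CYP2B6 in insect microsomes. Parent loss was followed over time by substrate depletion, chosen because several metabolites form. Km and maximum depletion rate constant (kdep max, min–1) were derived from depletion kinetics, and Vmax was expressed as pmol/min/pmol P450.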
# Cytochrome P450 2B6 [12] = target: T4, Cytochrome P450 2B6; test: Activity of CYP2B6 (unknown origin) assessed as maximum depletion rate constant pre-incubated for 5 mins in presence of NADPH by uHPLC-MS/MS based substrate depletion kinetics assay; format: ADME; how it was run: as §4
# Cytochrome P450 2B6 [13] = target: T4, Cytochrome P450 2B6; test: Activity of CYP2B6 (unknown origin) assessed per pmol protein pre-incubated for 5 mins in presence of NADPH by uHPLC-MS/MS based substrate depletion kinetics assay; format: ADME; how it was run: as §4
# Cytochrome P450 3A5 = Cytochrome P450 3A5 (Homo sapiens, UniProt P20815); test: Drug metabolism assessed as CYP3A5 (unknown origin)-mediated metabolite formation at 10 uM incubated for 60 mins in presence of NADPH by uHPLC-MS/MS method; conditions: 1 h
# Sequence of Cytochrome P450 3A5 (P20815 whole entry, looked up): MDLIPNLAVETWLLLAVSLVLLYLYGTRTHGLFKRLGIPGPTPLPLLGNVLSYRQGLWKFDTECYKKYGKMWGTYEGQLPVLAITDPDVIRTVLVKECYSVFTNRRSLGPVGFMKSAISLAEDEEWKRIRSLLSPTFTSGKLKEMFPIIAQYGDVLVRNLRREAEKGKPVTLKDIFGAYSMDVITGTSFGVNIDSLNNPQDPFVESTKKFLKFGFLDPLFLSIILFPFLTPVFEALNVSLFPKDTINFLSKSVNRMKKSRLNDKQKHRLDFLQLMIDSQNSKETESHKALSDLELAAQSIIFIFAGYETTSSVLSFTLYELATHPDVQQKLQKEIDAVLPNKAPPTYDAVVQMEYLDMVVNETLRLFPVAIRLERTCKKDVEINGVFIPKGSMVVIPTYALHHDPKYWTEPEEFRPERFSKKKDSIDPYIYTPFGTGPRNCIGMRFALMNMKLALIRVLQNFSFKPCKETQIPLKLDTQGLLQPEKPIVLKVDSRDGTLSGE
# Liver microsome [14] = test: Drug metabolism in pooled human liver microsomes assessed as N-dealkylated metabolite formation at 10 uM incubated for 60 mins in presence of NADPH by uHPLC-MS/MS method; format: ADME; conditions: 1 h; how it was run: as §1
# Cytochrome P450 2D6 [15] = target: T3, Cytochrome P450 2D6; test: Drug metabolism assessed as CYP2D6 (unknown origin)-mediated metabolite formation at 10 uM incubated for 60 mins in presence of NADPH by uHPLC-MS/MS method; format: ADME; conditions: 1 h; how it was run: as §2
# CYP2B6 [16] = target: T5, CYP2B6; test: Inhibition of CYP2B6 (unknown origin) assessed as reduction in hydroxybupropion formation by measuring remaining enzyme activity at 10 uM incubated for 10 mins by uHPLC-MS/MS method; format: ADME; conditions: probe bupropion (hydroxybupropion formation), read-out: Activity; how it was run: as §3
# Liver microsome [17] = test: Drug metabolism in pooled human liver microsomes assessed as mono-oxygenated metabolite formation at 10 uM incubated for 60 mins in presence of NADPH and using isotopic water by uHPLC-MS/MS method; format: ADME; conditions: 1 h; how it was run: as §1
Drug metabolism (Liver microsome [1]),Drug metabolism (Liver microsome [2]),Retention_time [3] [min],Drug metabolism (Cytochrome P450 1A2 [4]),Drug metabolism (Cytochrome P450 2C19 [5]),Drug metabolism (Cytochrome P450 2D6 [6]),Drug metabolism (Cytochrome P450 1A2 [7]),Drug metabolism (Cytochrome P450 2C19 [8]),inhibition (INH) (Cytochrome P450 2B6 [9]),Drug metabolism (Cytochrome P450 2B6 [10]),Km (CYP2B6 [11]) [µM],K (Cytochrome P450 2B6 [12]) [min⁻¹],Vmax (Cytochrome P450 2B6 [13]) [pmol/min],Drug metabolism (Cytochrome P450 3A5),Drug metabolism (Liver microsome [14]),Drug metabolism (Cytochrome P450 2D6 [15]),"activity at 10 min, 10 µM (CYP2B6 [16]) [%]",Drug metabolism (Liver microsome [17]),Structure (SMILES)
metabolite_detected,metabolite_detected,7.31,metabolite_detected,metabolite_detected,metabolite_detected,metabolite_detected,metabolite_detected,Active,–,–,–,–,–,–,–,–,–,Nc1ccc(Cl)cc1[C@@](O)(C#CC1CC1)C(F)(F)F
metabolite_detected,metabolite_detected,7.25,metabolite_detected,metabolite_detected,metabolite_detected,metabolite_detected,metabolite_detected,Active,–,–,–,–,–,–,–,–,–,Nc1ccc(Cl)cc1[C@](O)(C#CC1CC1)C(F)(F)F
metabolite_detected,–,–,–,–,–,metabolite_detected,–,–,metabolite_detected,0.23,0.0057,0.13,metabolite_detected,–,–,–,–,O=C1Nc2ccc(Cl)cc2[C@@](/C=C/C2CC2)(C(F)(F)F)O1
–,–,–,–,–,–,metabolite_detected,metabolite_detected,–,–,–,–,–,–,metabolite_detected,metabolite_detected,52,–,COc1ccc(CNc2ccc(Cl)cc2[C@@](O)(C#CC2CC2)C(F)(F)F)cc1
–,–,–,–,–,–,metabolite_detected,metabolite_detected,–,–,–,–,–,–,metabolite_detected,metabolite_detected,62,–,COc1ccc(CNc2ccc(Cl)cc2[C@](O)(C#CC2CC2)C(F)(F)F)cc1
metabolite_detected,–,–,–,–,–,–,metabolite_detected,–,metabolite_detected,0.22,0.14,3.2,–,–,–,2,metabolite_detected,FC(F)(F)[C@@]1(C#CC2CC2)OCNc2ccc(Cl)cc21
–,metabolite_detected,4.98,–,–,–,–,–,–,–,–,–,–,–,–,–,–,–,O=C1Nc2ccc(Cl)cc2[C@@](/C=C/C2(O)CC2)(C(F)(F)F)O1

# Source: ChEMBL document CHEMBL3351404, “Structure-Activity Studies Reveal the Oxazinone Ring Is a Determinant of Cytochrome P450 2B6 Activity Toward Efavirenz” (ACS Med Chem Lett, 2014)
